# Kir21 block: inhibitors of mouse Kir2.1 inward-rectifier potassium channel; B-score at 10 µM; AID 1672; HEK293-Kir2.1, FluxOR thallium flux fluorescence; hits give low values; actives 0.85% (n = 310,000); P35561;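 active = fluorescence ratio B-score at or below minus 3 SD of library scores, with starting-brightness B-score within 2 SD, cut at about -4.2 in these data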;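 note: channel flux triggered by added potassium and thallium sulfate stimulus; B-score of peak minus minimum fluorescence over baseline after thallium stimulus; more negative B-score means stronger Kir2.1 block with less thallium influx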
# RGS4 inh: inhibitors of human RGS4 | P49798 | B-score at 10 µM | HEK293 M3R/RGS4 inducible, Fluo-4 calcium flux; hits give high values; triggered by carbachol at its EC20 | AID 463165 | actives 0.45% (n = 310,000);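 active = B-score, a plate-corrected calcium signal, over three deviations above library mean, with baseline fluorescence within five deviations of library mean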;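 note: RGS4 expression induced by doxycycline in cells with stable M3 receptor; B-score is computed from the integrated fluorescence ratio over baseline after carbachol; higher B-score means a larger calcium signal and so more RGS4 inhibition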
# Target sequence (P49798 whole entry, looked up): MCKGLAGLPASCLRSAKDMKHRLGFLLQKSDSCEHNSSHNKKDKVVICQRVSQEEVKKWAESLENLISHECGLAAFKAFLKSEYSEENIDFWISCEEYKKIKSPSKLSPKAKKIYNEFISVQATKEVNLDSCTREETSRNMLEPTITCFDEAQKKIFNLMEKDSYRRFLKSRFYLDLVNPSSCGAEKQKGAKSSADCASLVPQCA
# MrgX1 PAM: human MrgX1 positive allosteric modulation, primary screen; B-score at 10 µM; MrgX1-HEK293, Fluo-4 calcium flux, FDSS; hits give high values; actives 0.63% (n = 310,000); Q96LB2; AID 588675;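 active = plate-corrected calcium response at least 3 library SD above typical, normal starting fluorescence, not activating the receptor alone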;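 note: compound read alongside a low EC10 to EC30 dose of BAM8-22 agonist; peak minus trough fluorescence over baseline measured at the second addition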
# Target sequence (Q96LB2 whole entry, looked up): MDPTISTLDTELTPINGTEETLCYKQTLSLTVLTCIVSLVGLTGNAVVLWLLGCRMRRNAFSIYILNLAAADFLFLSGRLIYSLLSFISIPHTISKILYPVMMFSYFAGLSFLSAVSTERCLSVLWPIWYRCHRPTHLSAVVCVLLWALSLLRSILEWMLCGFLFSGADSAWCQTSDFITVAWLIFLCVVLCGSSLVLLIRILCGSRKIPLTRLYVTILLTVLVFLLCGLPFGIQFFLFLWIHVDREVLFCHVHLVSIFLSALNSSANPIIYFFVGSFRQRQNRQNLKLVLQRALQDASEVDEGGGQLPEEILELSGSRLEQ
# MrgX1 ag: agonists of human MrgX1 receptor | MrgX1-HEK293 cells, Fluo-4 calcium fluorescence, agonist mode; hits give high values | B-score at 10 µM | actives 0.44% (n = 310,000);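 active = calcium response B-score plate-corrected fluorescence ratio at least 3 library SD, with starting fluorescence B-score inside 5 SD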
#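 Assay system: MrgX1-expressing HEK293 cells / Amount: fifteen thousand cells per well / Doses: test compound in the initial addition of three / Timing: cells plated overnight, dye loaded 0.5 h 37 °C, 0.5 h room temperature / Technique: kinetic calcium dye fluorescence, Fluo-4 NW / Control set: positive and negative controls per plate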
# MrgX1 antag: blocks BAM8-22 activation of human MrgX1 receptor. AID 588676. actives 1.3% (n = 310,000). Q96LB2. B-score at 10 µM. MRGX1-HEK293 calcium flux, Fluo-4, BAM8-22 antagonism; hits give low values;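 active = calcium-response B-score plate-corrected more than 3 library SD below zero, starting fluorescence within 5 deviations, no agonist response on first addition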;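 note: peak minus trough fluorescence over baseline after final BAM8-22 challenge near maximal dose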
# RGS4 pot: potentiators or activators of RGS4 | AID 463111 | actives 0.92% (n = 310,000) | HEK293 M3R/inducible RGS4, carbachol calcium flux Fluo4; hits give low values | B-score at 10 µM;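 active = B-score of the integrated calcium signal more than 4 SD below the library mean, with starting fluorescence not abnormally high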;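 note: negative B-score means reduced calcium response which marks RGS4 activation or potentiation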
#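 Also added: carbachol at ECmax as muscarinic agonist stimulus; Assay system: HEK293 cells with stable M3R and inducible RGS4; Timing: overnight RGS4 induction, 30 min dye load 37 °C, 20 min compound RT; Measured by: Fluo4-AM (2 µM) calcium-flux fluorescence, kinetic read.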
# * = called active by the depositor; i = inactive; . = not tested or not shown. A selection: hits, their analogues and other compounds. The true share with any hit is near 4.1%.
SMILES,Kir21 block,RGS4 inh,MrgX1 PAM,MrgX1 ag,MrgX1 antag,RGS4 pot
O=S(=O)(Nc1ccc(N2CCCCC2)cc1)c1cccs1,-0.06,i,i,i,i,i
Cc1cc(C)nc(Sc2ccc3nnnn3n2)n1,-1.66,i,i,i,i,i
COc1ccccc1NC(=O)Cn1nc(-c2ccc(Cl)cc2)c2ccccc2c1=O,0.72,i,i,33.8*,i,i
Cc1ccc2nc3sc(C(=O)Nc4ccc(N5CCOCC5)cc4)c(N)c3cc2c1,0.17,i,.,.,.,i
CCOC(=O)c1cc2c(ccn2C)n1Cc1ccc(Cl)cc1,0.25,i,i,i,i,i
N#CCCCN1C(=O)C(=C(C#N)C#N)c2ccccc21,-2,i,i,32.9*,i,i
CC12CC(NC(=O)N1c1cccc(C(=O)NCc3ccc4c(c3)OCO4)c1)c1cc(Cl)ccc1O2 (centres undefined),0.71,i,i,i,-6.96*,i
O=C1Nc2cc(C(=O)NCCN3CCCCCC3)ccc2S/C1=C\c1ccccc1,-4.93*,i,i,i,i,i
CC(OC(=O)c1ccccc1)C(=O)NCCC1=CCCCC1 (centres undefined),-3.21,i,i,i,i,i
CCOP(=O)(OCC)C(NCc1ccccc1)c1ccc(Br)cc1 (centres undefined),-4.26*,i,i,i,i,i
COc1cc(/C=C(/C#N)C(=O)NC(C)c2ccccc2)cc(OC)c1O (centres undefined),-1.18,i,i,58.5*,i,i
COc1ccc(C(CCNCc2ccc(N(C)C)cc2)C(C)C)cc1 (centres undefined),-5.05*,i,i,i,i,i
C=C(C)[C@@H]1CCC2(C(=O)O)CC[C@]3(C)[C@H](CC[C@@H]4[C@@]5(C)CCC(=O)C(C)(C)[C@@H]5CC[C@]43C)[C@@H]12 (some centres undefined),0.93,i,i,i,-8.31*,i
COc1ccc(CN(C)CC(=O)Nc2sc3c(c2C#N)CCC3)c(OC)c1,-0.04,i,i,i,i,i
CC(=O)Nc1cccc(C(=O)/C=C/c2ccc[nH]2)c1,-0.09,i,i,i,i,i
Cc1ccc(NC(=O)CN2C(=O)S/C(=C/c3ccc(-c4cc(C(=O)O)ccc4C)o3)C2=O)cc1C,-1.19,i,i,i,i,i
CN(C)CCCNC(=O)/C(=C\c1ccc(-c2ccc(Br)cc2)o1)NC(=O)c1ccccc1,-1.86,i,i,i,i,i
COc1ccc(S(=O)(=O)n2[nH]c(=O)c(CCO)c2C)c([N+](=O)[O-])c1,1.08,i,7.91*,i,i,i
CCOC(=O)CN1C(=O)N[C@@H](c2cccc(F)c2)C(C(=O)OC)=C1C,-6.09*,i,i,i,i,i
Cc1cc(/C=C2\SC(=S)N(C)C2=O)c(C)n1-c1cccc(O)c1,-0.89,i,i,i,-5.73*,i
COC(=O)c1ccc2nc(C)cc(Nc3ccc(N(C)C)cc3)c2c1,-0.37,i,i,i,i,i
CCCCCCCCNc1ncnc2ccccc12,-8*,i,i,i,i,i
COc1ccc(-c2csc3ncnc(N4CCN(S(=O)(=O)c5ccc(C(C)=O)cc5)CC4)c23)cc1,-0.08,i,i,i,i,-6.99*
CC1CCCCN1C(=O)c1ccccc1OC1CCN(S(C)(=O)=O)CC1 (centres undefined),0.28,i,i,i,i,i
COc1ccc(CNC(=O)C2=CC(c3ccc(OC)c(OC)c3)=NS(=O)(=O)N2C)cc1,0.05,i,i,i,i,i
SMILES,Kir21 block,RGS4 inh,MrgX1 PAM,MrgX1 ag,MrgX1 antag,RGS4 pot
CC(SC1=Nc2ccccc2C2CC=NN12)C(=O)NC1(C#N)CCCCC1 (centres undefined),-4.59*,i,i,i,i,i
CCOC(=O)c1cnc2c(C(=O)OC)cccc2c1NCc1cccnc1,0.06,i,i,i,i,-7.01*
Cc1c(C(=O)Nc2nnc(SCc3ccccc3Cl)s2)cccc1[N+](=O)[O-],0.23,i,i,i,i,i
Cc1ccc(N=C(NOCc2ccc(Cl)cc2Cl)c2nonc2N)c(C)c1,0.26,i,i,i,i,-7.58*
Cc1ccc(N2C(=O)C3CCC(C)(C2=O)C3(C)C)cc1C (centres undefined),0.25,i,i,i,i,i
O=C(O)c1ccc(CNC(=O)c2ccc3c(c2)C(=O)N(Cc2cccnc2)C3=O)cc1,1.73,i,i,i,-4.88*,i
O=C(N/N=C/c1ccccc1Br)c1ccc(CSc2cccc3cccnc23)cc1,-0.12,i,i,i,i,i
CC(C)Cc1nc(SCC(=O)N2CCCCC2)c2c(=O)n(C)c(=O)n(C)c2n1,-0.01,i,i,i,i,i
O=C1C(SCCO)=C(SCCO)C(=O)c2ccccc21,.,.,i,i,-12.6*,.
O=[N+]([O-])c1ccc(NC2CCCC2)cc1,0.78,i,i,i,i,i
FC(F)(F)c1cccc(NC(=S)Nc2ccc(Cl)c(Cl)c2)c1,-0.11,i,i,i,-8.45*,i
O=C(Nc1ccc(Cl)c(Cl)c1)Nc1ccc(Br)cc1F,-0.41,i,i,i,-5.18*,i
Cc1ccc(-n2c(C)cc(/C=C3\NC(=O)NC3=O)c2C)c(C)c1,0.04,i,i,i,i,-7.62*
Cc1ccc(-c2nc(N)s[n+]2-c2ccccc2)cc1,-3.56,i,i,i,i,-9.85*
CCN(CC)Cc1nc2c(c(=O)[nH]1)C1(CCCCC1)Cc1ccccc1-2,0.61,i,i,i,i,i
CC(=O)c1c(C)[nH]c(C(=O)Nc2ccccc2Cl)c1C,0.26,i,i,i,i,i
O=C(NNC(=O)c1ccccc1Cl)c1cc2cc(OC(F)(F)F)ccc2[nH]1,0.11,i,7.53*,i,i,i
CCOC(=O)C1CCN(Cc2cccc(Oc3ccccc3)c2)CC1,-6.11*,i,i,i,i,i
CCN(CC(=O)Nc1ccccc1OC)C(=O)C1CC2C=CC1C2 (centres undefined),1.4,i,i,i,i,i
Cc1nc(N2CCOCC2)nc(OCCN2CCOCC2)c1[N+](=O)[O-],-1.06,i,i,i,-5.25*,i

# High-throughput results (PubChem BioAssay)
